Source: PubChem
MC4R antag cAMP: MC4R antagonists of cAMP signaling, primary screen, cell-based, TR-FRET, antagonist arm of biased-ligand search. hit rate 0.48% among 360,000. Melanocortin receptor 4 (Homo sapiens), P32245. inhibition, % at 6.5 µM. MC4R-expressing cells, MTII-stimulated cAMP, LANCE TR-FRET;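 active = inhibition above its plate's cutoff, the mean of tested wells on that plate plus 3 SD, cut at about 29% in these data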
Target sequence (P32245 whole entry, looked up): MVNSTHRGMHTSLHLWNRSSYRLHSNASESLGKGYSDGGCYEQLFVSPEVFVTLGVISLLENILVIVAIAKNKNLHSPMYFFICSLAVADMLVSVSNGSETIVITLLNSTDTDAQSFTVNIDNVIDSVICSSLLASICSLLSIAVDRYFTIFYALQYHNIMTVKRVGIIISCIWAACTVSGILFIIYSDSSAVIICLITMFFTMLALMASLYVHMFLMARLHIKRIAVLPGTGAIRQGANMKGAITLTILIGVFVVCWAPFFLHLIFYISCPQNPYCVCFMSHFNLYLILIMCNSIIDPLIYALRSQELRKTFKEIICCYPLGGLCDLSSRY
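System: U2OS cells stably expressing human melanocortin 4 receptor (MC4R). Reagent: Melanotan II challenge after compound preincubation. Doses: 6.5 µM. Times: 30-min compound, 1-h challenge, 1-h detection, room temperature. Measured by: TR-FRET with Eu-cAMP and labeled anti-cAMP, 671 nm. Replicates: singlicate.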
HTR5A inv ctr: HTR5A inverse agonists in luminescence cell assay, primary screen, counter-screen for OPRM1-OPRD1 heterodimer inverse agonist project, full-deck HTS; 5-hydroxytryptamine receptor 5A (Homo sapiens), P47898; HTR5A cell line, inverse agonism; inhibition, % at 9.3 µM; hit rate 0.083% among 340,000; AID 504634, 2011; in the data active = inhibition mostly above about 23%, no sharp cut-off; inactive = mostly below about 18%
MC4R ag barr: MC4R agonists recruiting beta-arrestin, primary screen, cell-based, luminescence, agonist arm of biased-ligand search. U2OS MC4R beta-arrestin complementation; percent of melanotan II response, DMSO zero. activation, % at 8.9 µM. Melanocortin receptor 4 (Homo sapiens), P32245. hit rate 0.98% among 360,000;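 active = activation above a per-plate cutoff, the mean activation of sample wells on that plate plus 3 SD, cut at about 8% in these data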
OPRM1-OPRD1 ag: agonists of OPRM1-OPRD1 heterodimerization, primary screen, cell-based, luminescence; Mu-type opioid receptor (Homo sapiens) + Delta-type opioid receptor (Homo sapiens), …; cells; activation, % at 9.3 µM; hit rate 0.3% among 340,000; in the data active = activation above about 18%
HTR5A ag: HTR5A agonists in luminescence cell assay, primary screen, counter-screen for OPRM1-OPRD1 heterodimer agonist project, full-deck HTS. hit rate 0.61% among 340,000. activation, % at 9.3 µM. 5-hydroxytryptamine receptor 5A (Homo sapiens), P47898. cell-based; in the data active = activation mostly above about 9.5%, no sharp cut-off; inactive = mostly below about 7.6%
OPRM1-OPRD1 inv: inverse agonists of MOR-DOR heterodimerization, primary screen, cell-based, luminescence; Mu-type opioid receptor (Homo sapiens) + Delta-type opioid receptor (Homo sapiens), …; cell-based MOR-DOR heterodimer luminescence, inverse agonism; inhibition, % at 9.3 µM; hit rate 0.21% among 340,000; in the data active = inhibition above about 22%, passing the limit was not always enough
MC4R barr conf: MC4R beta-arrestin agonists, retest, confirmation, cell-based, luminescence, U2OS; shares compounds with MC4R ag barr; U2OS MC4R beta-arrestin recruitment; scaled DMSO 0%, Melanotan II 100%; activation, % at 8.9 µM; hit rate 31% among 2,400; AID 602192, 2012;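 active = mean activation across replicates above the hit cutoff set in the earlier primary screen, cut at about 8% in these data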
MOR DOR agonist: agonists of MOR-DOR heterodimerization, counter-screen for MC4R biased agonist project, cell-based, luminescence | shares compounds with MC4R ag barr | U2OS PathHunter beta-arrestin, beta-gal luminescence; percent of deltorphin B response, DMSO zero | activation, % at 9.2 µM | hit rate 5.8% among 2,400;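 active = mean activation across replicates exceeds the hit threshold derived in the earlier primary screen, cut at about 18% in these data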
Hits are given with their value; i = inactive; nt = no result shown. Hits are enriched below; roughly 2.4% of the tested compounds scored in any of these assays.

SMILES	MC4R antag cAMP	HTR5A inv ctr	MC4R ag barr	OPRM1-OPRD1 ag	HTR5A ag	OPRM1-OPRD1 inv	MC4R barr conf	MOR DOR agonist
O=C(NCCc1ccc(Cl)cc1)c1cc(-c2ccccn2)nc2ccccc12	i	i	11	i	i	i	i	i
O=C(Nc1ccc2c(c1)OCO2)c1cc(-c2ccc(O)cc2)on1	i	i	11	i	i	i	i	i
CSCC[C@H](NS(=O)(=O)c1ccc(C(C)=O)cc1)c1nnc2ccccn12	i	i	i	i	i	i	nt	nt
CC1CC(C)CN(c2ccc([N+](=O)[O-])nc2)C1 (stereo unspecified)	i	i	i	i	i	i	nt	nt
Cn1c(-c2ccc(Cl)cc2)ccc(C#N)c1=O	i	i	11	i	i	i	i	i
CC(C)(C)c1ccc2c(c1)OC(C(=O)N/N=C\c1ccncc1)CO2 (stereo unspecified)	i	i	i	i	i	i	nt	nt
CCOc1cc(C(=O)CCC(=O)OCC(=O)NC(=O)NCC(C)C)ccc1O	i	i	i	i	i	i	nt	nt
CCOc1ccc(C(=O)CC(C(=O)O)N2CCCCC2)cc1 (stereo unspecified)	i	i	i	i	i	i	nt	nt
COC(=O)c1ccccc1NS(=O)(=O)c1ccc(Cl)nc1	i	i	i	i	i	i	nt	nt
Cc1ccc(N2C(=O)C3CC(c4ccccc4)=C4C5C=CC(C6C(=O)N(c7ccc(C)cc7C)C(=O)C56)C4C3C2=O)c(C)c1 (stereo unspecified)	i	i	i	i	i	i	nt	nt
COc1ccc(C(C)=O)cc1COC(=O)c1ccc(OCc2c(C)noc2C)cc1	i	i	16	i	i	i	9.2	i
CCOC(=O)c1sc(NC(=O)c2cccc(S(=O)(=O)N(CC)CC)c2)cc1C	i	i	12	i	i	i	i	i
O=C(COc1ccc2ccccc2c1)Nc1ccc2c3c(cccc13)CC2	i	i	34.4	i	i	i	i	i
Fc1ccccc1/C=N/Nc1nc2ccccc2o1	i	i	13	i	i	i	i	i
CCn1c(SCC(=O)Nc2ccccc2OC)nc2ccccc2c1=O	i	i	i	i	i	i	nt	nt
Cc1ccc(NC(=O)COC(=O)CN2CCCCCC2=O)cc1C	i	i	i	i	i	i	nt	nt
COc1ccccc1NC(=O)COC(=O)c1cc2ccccc2cc1O	i	i	17	i	i	i	i	i
Cc1c(Cc2ccccc2)sc(NC(=O)c2ccco2)c1C(N)=O	i	i	9.7	i	i	i	i	i
Cc1nc2c(-c3ccc(F)cc3)c(C)nn2c(C)c1CCC(=O)Nc1ccccc1F	i	i	13	i	i	i	i	i
CC1(C)Oc2ccc3ccc(=O)oc3c2/C(=C/N)C1=O	i	i	i	i	i	i	nt	nt
COc1cccc(-c2cnc3c(NC=O)cc(-c4cc(OC)c(OC)c(OC)c4)cn23)c1	i	nt	29	nt	nt	nt	26	i
O=C(Nc1cccc(S(=O)(=O)NC2=NCCCCC2)c1)c1cc(-c2ccc(Cl)cc2)nc2ccccc12	i	i	i	i	i	i	nt	nt
O=C(c1cc(C2CCCCN2C(=O)OCCF)on1)N1CCOCC1 (stereo unspecified)	i	nt	i	nt	nt	nt	nt	nt
COc1ccccc1C(=O)Nc1nc2ccc(S(C)(=O)=O)cc2s1	i	i	14	i	i	i	i	i
COc1ccc2c(c1)CCCC2NS(=O)(=O)OCC(Cl)(Cl)Cl (stereo unspecified)	i	i	10	i	i	i	i	i
SMILES	MC4R antag cAMP	HTR5A inv ctr	MC4R ag barr	OPRM1-OPRD1 ag	HTR5A ag	OPRM1-OPRD1 inv	MC4R barr conf	MOR DOR agonist
O=c1[nH]c2cccnc2n1Cc1ccccc1	i	i	i	i	i	i	nt	nt
CC(=O)Nc1ccc(S(=O)(=O)N2CCCC2C(=O)Nc2ccc3c(c2)OCCO3)cc1 (stereo unspecified)	i	i	i	i	i	i	nt	nt
O=C1N/C(=N\N=C\c2cccs2)SC1Cc1cccc(Cl)c1 (stereo unspecified)	i	i	12	i	i	i	i	i
O=C(COC(=O)c1cc2ccccc2cc1O)Nc1ccccc1F	i	i	13	i	i	i	i	i
CC(C)c1ccc(NC(=O)COC(=O)/C=C/c2cccc(Br)c2)cc1	i	i	11	i	i	i	i	i
Cc1ccc(NC(=O)c2cc(-c3ccc(F)cc3)on2)cc1C	i	i	i	i	i	i	nt	nt
CCOCc1c(C(=O)OCC(=O)NCc2ccc(F)cc2)oc2ccccc12	i	i	14	i	i	i	i	i
CCOC(=O)c1oc2ccccc2c1NC(=O)COc1ccc(F)cc1	i	i	37	i	i	i	25	21
CCOC(=O)C1(C)CCCN1C(=O)c1ccc(OC)c(F)c1 (stereo unspecified)	i	nt	i	nt	nt	nt	nt	nt
Cc1ccc(C)c(Cn2c(C(=O)OC(C)C)cc3c2ccn3C)c1	i	i	i	i	i	i	nt	nt
COc1ccc(CCNC(=O)CCSc2nc(-c3ccco3)cc(C(F)(F)F)n2)cc1	i	i	18.3	i	i	i	i	i
Cc1cccnc1NC(=O)CCNC(=O)c1ccc(Br)cc1	i	i	i	i	i	i	nt	nt
CCCc1cc(-c2[nH]ncc2-c2ccc(C(=O)OCC)o2)c(O)cc1O	i	i	23	i	i	i	10	i
CC(NCC(O)COc1ccc2ccccc2c1)c1ccccc1 (stereo unspecified)	i	i	i	i	i	i	nt	nt
CCc1ccc(NC(=O)CSc2nnc(-c3n[nH]c4ccccc34)n2-c2ccccc2)cc1	i	i	10	i	i	i	i	i
NC(Cc1ccc(C(F)(F)F)cc1)c1csc(NC(=O)Nc2ccccc2Cl)n1 (stereo unspecified)	i	nt	15	nt	nt	nt	19	i
COc1cccc(-c2cnc3c(NC=O)cc(-c4ccc(N(C)C)cc4)cn23)c1	i	nt	15	nt	nt	nt	i	i
CC(=O)Nc1ccc(S(=O)(=O)NCC(=O)OCC(=O)NCCc2ccccc2)cc1	i	nt	i	nt	nt	nt	nt	nt
COc1cc(-c2cc(-c3ccccc3)nc(SCC(=O)Nc3nccs3)c2C#N)cc(OC)c1OC	i	i	11	i	i	i	i	i
